Values after ≈ are worked out from the molar mass of the structure shown.

The subject of test [1] is Candida albicans. Description: In vitro Minimum inhibitory concentration was determined by microbroth dilution assay on Candida albicans. It is filed as functional. In outline:
(§1)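 Microbroth dilution, 4×10^3 cells/mL (C. albicans B311; C. tropicalis and T. glabrata clinical isolates, pre-grown 18 h at 35 °C and washed) in YNB with asparagine and glucose, pH 5.5; 0.10–100 μg/mL drug, 1% DMSO final; 24 h at 35 °C, quadruplicate wells. MIC read visually as first concentration with marked growth reduction; geometric mean reported.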

Test [2] has as its system Candida albicans. Description: Compound was tested for the inhibition of Delta 24-sterol-C-methyl-transferase. The gist of the method: (§2)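 Microsomes from C. albicans ATCC 28367, 0.20 mg microsomal protein per assay; desmosterol as sterol substrate, SAM 25 μM; standard assay pH 7.5. Reversible inhibition patterns and constants fitted by Cleland COMP/NONCOMP, or otherwise by a parabolic competitive inhibition equation, which gives the alpha cooperativity factor for binding of two inhibitor molecules.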

Test [3] relates to Nakaseomyces glabratus. Description: In vitro Minimum inhibitory concentration was determined by microbroth dilution assay on Torulopsis glabrata. It is filed as functional. In outline: as §1
For test [4], the system named is Candida albicans. Description: In vitro Minimum lethal concentration was determined by microbroth dilution assay on Candida albicans. It is filed as functional. In outline:
(§3)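 C. albicans strain B311; C. tropicalis and T. glabrata were clinical isolates. Yeasts were pregrown 18 h at 35 °C, 125 rpm, in the test medium, saline-washed three times and counted by hemocytometer. Assay medium was YNB with 0.15% asparagine and 2% glucose, pH 5.5. Final drug 0.10 to 100 μg/mL, 1% DMSO, 4×10^3 cells/mL, quadruplicate wells, 35 °C for 24 h. MLC = first concentration whose subculture (Sabouraud agar, 48 h, 35 °C) gave ≤50 CFU/mL; geometric mean reported.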

Test [5] concerns Candida tropicalis. The test can be described thus: In vitro Minimum lethal concentration was determined by microbroth dilution assay on Candida tropicalis. It is filed as functional. The gist of the method:
as §3

The test system of test [6] is Candida albicans. Description: Inhibition type against delta 24-sterol Methyl transferase. In outline: as §2
Test [7] has as its system Candida albicans. The test can be described thus: Alpha factor which describes the cooperativity of binding of 2 identical inhibitor molecules. In outline: as §2
Test [8] relates to Nakaseomyces glabratus. Description: In vitro Minimum lethal concentration was determined by microbroth dilution assay on Torulopsis glabrata. It counts as functional. In outline:
as §3

Test [9] deals with Candida tropicalis. Description: In vitro Minimum inhibitory concentration was determined by microbroth dilution assay on Candida tropicalis. It counts as functional. In outline: as §1
For test [10], the system named is Candida albicans. The test can be described thus: Compound was tested for the inhibition of delta24-sterol Methyl transferase. In outline: as §2
For test [11], the system named is Candida albicans.

On to `C[C@H](CCC(=N)N)C1CC[C@@]2(C)C3=C(CC[C@]12C)[C@@]1(C)CC[C@H](O)C(C)(C)C1CC3.O=S(=O)(O)C(F)(F)F` (some centres not stated), for which the minimum inhibitory concentration (MIC) in test [1] came out at 0.2 µg/mL; in test [3], 3.1 µg/mL; in test [9] it was 0.4 µg/mL. Further, the Kis in test [2] is 11 nM. In addition, the MLC in [4] was found to be 12.5 µg/mL; in test [5], 12.5 µg/mL; in [8] it was 50 µg/mL. Moreover, in test [6], the Inhibition type result is on record as “Parabolic competitive”. In test [7], the Alpha c stood at 0.06.

As to `CC(C)SCC[C@@H](C)C1CC[C@@]2(C)C3=C(CC[C@]12C)[C@@]1(C)CC[C@H](O)C(C)(C)C1CC3` (some centres not stated), the Inhibition type entry in [6] is “Competitive”. In addition, the Kis in [10] was 72000 nM.

As to `C[C@H](CCc1ncc[nH]1)C1CC[C@@]2(C)C3=C(CC[C@]12C)[C@@]1(C)CC[C@H](O)C(C)(C)C1CC3` (some centres not stated), the MIC in [1] was 1.6 µg/mL (≈ 3.65 µM); in test [3] it was greater than 100 µg/mL; in test [9], greater than 100 µg/mL. Also, the MLC in test [4], in [5] and in test [8] was greater than 100 µg/mL throughout. In addition, the Kii in test [11] was determined as 25 nM. Moreover, in [6], the Inhibition type result is recorded as “Noncompetitive”. In test [10], this compound returned a Kis of 11 nM.

In the case of `C[C@H](CCc1nccn1C)C1CC[C@@]2(C)C3=C(CC[C@]12C)[C@@]1(C)CC[C@H](O)C(C)(C)C1CC3` (some centres not stated), the MIC in test [1] is 0.4 µg/mL (≈ 0.884 µM); in test [3], greater than 100 µg/mL; in test [9] it was 12.5 µg/mL (≈ 27.6 µM). The MLC was greater than 100 µg/mL in test [4], 100 µg/mL (≈ 221 µM) in [5] and greater than 100 µg/mL in test [8]. Further, the Inhibition type entry in test [6] is “Parabolic competitive”. The same compound gave a Kis in test [10] of 5 nM.

Take `CC(C)[S+](C)CC[C@@H](C)C1CC[C@@]2(C)C3=C(CC[C@]12C)[C@@]1(C)CC[C@H](O)C(C)(C)C1CC3` (some centres not stated): the Inhibition type entry in [6] is “Parabolic competitive”. Moreover, the Kis in test [10] came out at 21 nM. Also, in [7], the Alpha c amounted to 0.02.

For `C[C@H](CCC(N)=[N+](C)C)C1CC[C@@]2(C)C3=C(CC[C@]12C)[C@@]1(C)CC[C@H](O)C(C)(C)C1CC3` (some centres not stated), the Inhibition type entry in [6] is “Parabolic competitive”. The Kis in [10] was 6 nM.

With `CC(C)SCC[C@@H](C)C1CCC2C3CC=C4C[C@@H](O)CC[C@]4(C)C3CC[C@@]21C` (some centres not stated), the values for the minimum inhibitory concentration (MIC) in test [1], in test [3] and in [9] were 50 µg/mL (≈ 124 µM), greater than 100 µg/mL and greater than 100 µg/mL, respectively. The compound further returned a Kis in test [2] of 1500 nM. Besides, the MLC in test [4], in test [5] and in test [8] was greater than 100 µg/mL throughout. In addition, the Inhibition type entry in [6] is recorded as “Competitive”.

`CC[S+](CC[C@@H](C)C1CCC2C3CC=C4C[C@@H](O)CC[C@]4(C)C3CC[C@@]21C)C(C)C.[I-]` (some centres not stated): the minimal inhibitory concentration (MIC) in test [1] is 100 µg/mL; in test [3], greater than 100 µg/mL; in test [9], 100 µg/mL. Further, the MLC in test [4], in test [5] and in test [8] was greater than 100 µg/mL each time. The Inhibition type entry in [6] is “Parabolic competitive”. Besides, the Kis in test [10] stood at 500 nM.

As for `CC(C)[S+](C)CC[C@@H](C)C1CCC2C3CC=C4C[C@@H](O)CC[C@]4(C)C3CC[C@@]21C.[I-]` (some centres not stated), the MIC in [1] was determined as 0.2 µg/mL; in [3], 1.6 µg/mL; in test [9], 0.2 µg/mL. This compound also came in with a Kis in test [2] of 16 nM. For the same compound, the MLC is 50 µg/mL in test [4], 6.3 µg/mL in [5] and 50 µg/mL in test [8]. For the same compound, in test [6], the Inhibition type entry is recorded as “Parabolic competitive”. The compound further came in with an Alpha c in [7] of 0.05.

As to `C[C@@H]1[C@H](O)[C@@H](C)/C=C/C=C/C=C/C=C/C=C/C=C/C=C/[C@H](O[C@@H]2O[C@H](C)[C@@H](O)[C@H](N)[C@@H]2O)C[C@@H]2O[C@](O)(C[C@@H](O)C[C@@H](O)[C@H](O)CC[C@@H](O)C[C@@H](O)CC(=O)O[C@H]1C)C[C@H](O)[C@H]2C(=O)O` [AMPHOTERICIN B], the results for the minimum inhibitory concentration (MIC) in test [1], in test [3] and in test [9] were 0.2 µg/mL (≈ 0.216 µM), 0.1 µg/mL (≈ 0.108 µM) and 0.2 µg/mL (≈ 0.216 µM), respectively. In addition, the MLC turned out to be 0.8 µg/mL (≈ 0.866 µM) in test [4], 0.4 µg/mL (≈ 0.433 µM) in test [5] and 0.4 µg/mL (≈ 0.433 µM) in test [8].

In the case of `CC(C)[S+]([O-])CC[C@@H](C)C1CCC2C3CC=C4C[C@@H](O)CC[C@]4(C)C3CC[C@@]21C` (some centres not stated), the Inhibition type entry in test [6] is on record as “Competitive”. For the same compound, in [10], the Kis was determined as 20000 nM.

With `CC(=O)N1CCN(c2ccc(OCC3COC(Cn4ccnc4)(c4ccc(Cl)cc4Cl)O3)cc2)CC1` (configuration not stated) [KETOCONAZOLE], the values for the MIC in test [1], in test [3] and in test [9] were 0.1 µg/mL (≈ 0.188 µM), 3.1 µg/mL (≈ 5.83 µM) and 1.6 µg/mL (≈ 3.01 µM), respectively. The MLC in [4] was determined as 12.5 µg/mL (≈ 23.5 µM); in test [5], 6.3 µg/mL (≈ 11.9 µM); in test [8], 12.5 pug ml-1.

The values are drawn from ChEMBL document CHEMBL1126006, “Synthesis, specificity, and antifungal activity of inhibitors of the Candida albicans delta 24-sterol methyltransferase” (J Med Chem, 1992).
